Entries after “also recorded” stand apart in the source; their conditions may differ. Values belong to the molecule of their own block, whether it stands above or below them.
Experiments:
[1] = tested on: nuclear/cytoplasmic distribution of KSRP in HIRc-B cells; test: KSRP sub-cellular localization, HIRc-B cells; format: cell-based; conditions: insulin 10^−6 M, 1h; nuclear and cytoplasmic extracts
[2] = tested on: cellular distribution of AUF1 and hnRNPA1 in HIRc-B cells; test: AUF1 and hnRNPA1 cellular distribution, HIRc-B cells; format: cell-based; conditions: insulin 10^−6 M, 1h
14-3-3ζ [3] = target: T1, 14-3-3ζ (Homo sapiens, UniProt P63104); test: Isothermal titration calorimetry of KH1-derived peptides with 14-3-3ζ; format: binding; conditions: ITC, 200 μM 14-3-3ζ, 2 mM peptide, 30°C
T1 sequence (P63104 1-245): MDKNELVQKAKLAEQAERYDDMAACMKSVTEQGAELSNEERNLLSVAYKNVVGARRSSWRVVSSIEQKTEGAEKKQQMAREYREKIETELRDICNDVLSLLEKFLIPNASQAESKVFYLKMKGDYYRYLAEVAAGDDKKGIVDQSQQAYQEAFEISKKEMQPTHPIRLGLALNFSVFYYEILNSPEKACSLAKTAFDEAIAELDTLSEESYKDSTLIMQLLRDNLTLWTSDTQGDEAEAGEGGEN
How it was run: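 14-3-3ζ was dialysed into 10 mM Tris pH 7.4, 50 mM NaCl, 1 mM TCEP. It was titrated with phosphorylated or unphosphorylated KH1-derived peptide dissolved in the dialysis buffer, in a VP-ITC microcalorimeter. Concentrations given are 200 μM protein and 2 mM peptide; all runs were at 30 °C.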

14-3-3ζ [4] = target: T1, 14-3-3ζ; test: SOFAST 15N-1H HMQC NMR titration of 14-3-3 into 15N-labelled KH1 / phospho-KH1; format: binding; conditions: 15 μM KH1 or phospho-KH1, KH:14-3-3 1:2 ratio
How it was run: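 15N-labelled KH1 or AKT1-phosphorylated KH1 in 10 mM Tris-HCl pH 7.4, 50 mM NaCl, 1 mM TCEP was mixed with 14-3-3ζ at a 1:2 ratio. SOFAST 15N-HMQC spectra were superimposed on free-domain spectra to track resonance broadening. For competition, the phosphorylated KH1 peptide was added to the phospho-KH1–14-3-3 complex at a 1:2:10 ratio.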

AU-rich RNA targets = test: KH domain–RNA binding by 15N-HSQC NMR titration
How it was run: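 Chemically synthesised RNA hexamers, used without further purification, were titrated into the 15N-labelled KH domain sample. 15N-HSQC spectra were acquired across the titration, with the protein in Tris-HCl pH 7.4/NaCl/TCEP buffer at 27°C.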

AKT1 = test: In vitro phosphorylation by AKT kinase; format: biochemical; conditions: 100 μM KH1, 1 μg recombinant active AKT1, 37°C, 48 hours
Folding state by NMR = format: physicochemical; conditions: for folding state (in words): SOFAST 15N-1H HMQC, 10 mM Tris-HCl pH 7.4, 50 mM NaCl, 1 mM TCEP
How it was run: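 KH1 (residues 130–218) was phosphorylated with active AKT1 and separated from unphosphorylated protein by gel filtration, with identity confirmed by mass spectrometry. Samples were exchanged into 10 mM Tris-HCl pH 7.4, 50 mM NaCl, 1 mM TCEP and examined by 15N-HSQC / SOFAST HMQC. Phospho-KH1 was then dephosphorylated with 100 U λ phosphatase (60 min, 37 °C), re-purified and re-examined. Heat-inactivated AKT1 and S193A mutant served as controls.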

[5] = CD spectroscopy / thermal unfolding; format: physicochemical
KSRP KH2 = test: KH1–KH2 inter-domain interaction by 15N-HSQC NMR; format: binding, human; conditions: 15N-HSQC of KH1_143–218, KH2_233-305 and KH12_143–305

Molecule: insulin: insulin treatment induces AKT activation in HIRc-B cells
- KSRP localization [1]: AKT activation promotes nuclear localization of KSRP
- effect on AUF1 and hnRNPA1 distribution [2]: did not affect the cellular distribution of the ribo-nucleoproteins AUF1 and hnRNPA1

B2: phospho-KH1: KSRP KH1 phosphorylated by AKT kinase at Ser193 (protein)
chain: ISSQLGPIHPPPRTSMTEEYRVPDGMVGLIIGRGGEQINKIQQDSGCKVQISPDSGGLPERSVSLTGAPESVQKAKMMLDDIVSRGRGG
modifications: phosphoserine at 193; 15N-labelled
- interaction with 14-3-3 (change in spectrum) (14-3-3ζ [4]): Selected resonances broaden substantially; also recorded: interacts with the protein
- interaction with 14-3-3 (change in spectrum) (14-3-3ζ [4]; listed as phosphorylated KH1): strong selective decrease in the intensity of the NMR signal of a small number of resonances
- folding state (in words) (Folding state by NMR): unfolded
- folding state (in words) (Folding state by NMR; listed as phosphorylated protein): essentially unfolded
- folding after de-phosphorylation (in words) (Folding state by NMR; SOFAST HMQC after λ protein phosphatase, 100 Units, 60 minutes, 37 °C): removal of the phosphate group leads to complete refolding of the protein
- effect of temperature on CD spectrum ([5]; CD at 20, 40, 60, 80 and 95 °C): The spectrum of the protein does not change with temperature; also recorded: The spectra do not change substantially at increasing temperatures
- apparent percentage of unfolded peptidic chain ([5]; CD, 20 °C, range expected for fully unfolded proteins 69.8-89.9 %): 79.9%

The next lines start with results.

- binding to 14-3-3ζ (in words) (14-3-3ζ [3]): no binding is observed
Molecule: non phosphorylated peptide: KH1-derived non-phosphorylated peptide used in ITC (YGLPERSVSLTGAPES)

- interaction with 14-3-3 (change in spectrum) (14-3-3ζ [4]; listed as Non-phosphorylated KH1): not recognized by 14-3-3
- Kd (AU-rich RNA targets; read-out: Kd for AU-rich RNA, 5′-UAUUUA-3′ and 5′-UAUUAU-3′ RNAs, 25 μM 15N-labeled KH domain, 10 mM Tris-HCl pH 7.4, 100 mM NaCl, 1 mM TCEP, 27°C, too low to be accurately measured): > 1000 µM
- phosphorylation efficiency (AKT1): ~ 90%
B1: KH1: first KH domain of human KSRP (Ile130–Gly218) (protein)
chain: ISSQLGPIHPPPRTSMTEEYRVPDGMVGLIIGRGGEQINKIQQDSGCKVQISPDSGGLPERSVSLTGAPESVQKAKMMLDDIVSRGRGG
modifications: 15N-labelled
- interaction with 14-3-3 (change in spectrum) (14-3-3ζ [4]): the two proteins are not interacting; also recorded: No appreciable change is observed in the spectrum of the domain
- affinity for AU-rich sequences (in words) (AU-rich RNA targets; compared with the other KH domains): affinity substantially lower than that of the other KH domains
- folding state (in words) (Folding state by NMR): folded
- fraction of unfolded protein ([5]; 37°C): ~ 16%
- interaction of KH1 with KH2 (in words) (KSRP KH2): KH1 and KH2 do not interact in a stable and specific way

Reference: PMC2858377 (Nature structural & molecular biology, 2009)
